According to ChEMBL document CHEMBL4834390, “Nanomolar-Potency 1,2,4-Triazoloquinoxaline Inhibitors of the Kidney Urea Transporter UT-A1” (J Med Chem, 2018):
Calls of active or inactive are those of the source. The calls are words filed in the database; no cut-off is given here.

Legend:
Urea transporter 2 = biological target: T1, Urea transporter 2 (Rattus norvegicus, UniProt Q62668); assay: Inhibition of rat UT-A1 expressed in MDCK cells incubated for 15 mins by fluorescence plate reader assay; assay type: cell-based
T1 sequence (Q62668 whole entry): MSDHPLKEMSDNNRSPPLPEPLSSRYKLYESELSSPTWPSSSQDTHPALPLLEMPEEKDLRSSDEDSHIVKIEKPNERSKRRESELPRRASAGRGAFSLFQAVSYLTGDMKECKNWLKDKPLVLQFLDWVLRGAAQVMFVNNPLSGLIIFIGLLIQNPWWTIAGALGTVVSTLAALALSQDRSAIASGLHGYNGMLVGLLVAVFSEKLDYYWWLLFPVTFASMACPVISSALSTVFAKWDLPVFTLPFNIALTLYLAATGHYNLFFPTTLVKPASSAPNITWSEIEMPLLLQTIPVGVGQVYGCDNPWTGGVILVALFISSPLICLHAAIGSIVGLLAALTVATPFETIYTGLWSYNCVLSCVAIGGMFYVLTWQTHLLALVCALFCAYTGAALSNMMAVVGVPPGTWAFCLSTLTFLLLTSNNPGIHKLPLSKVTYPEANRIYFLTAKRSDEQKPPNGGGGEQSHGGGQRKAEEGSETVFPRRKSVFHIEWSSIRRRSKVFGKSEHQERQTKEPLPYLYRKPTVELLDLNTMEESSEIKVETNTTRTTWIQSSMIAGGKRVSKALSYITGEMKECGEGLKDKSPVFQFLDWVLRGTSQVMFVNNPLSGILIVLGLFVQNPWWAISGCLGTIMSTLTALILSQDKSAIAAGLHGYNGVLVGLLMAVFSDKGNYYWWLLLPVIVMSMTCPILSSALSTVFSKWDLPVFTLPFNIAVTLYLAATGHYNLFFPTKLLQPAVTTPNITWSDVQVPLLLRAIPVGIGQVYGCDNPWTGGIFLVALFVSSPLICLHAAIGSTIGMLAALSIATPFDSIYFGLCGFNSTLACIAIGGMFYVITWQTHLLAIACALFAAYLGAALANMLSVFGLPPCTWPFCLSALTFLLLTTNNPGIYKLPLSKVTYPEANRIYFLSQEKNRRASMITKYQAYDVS

Urea transporter 1 = biological target: T2, Urea transporter 1 (Rattus norvegicus, UniProt P97689); assay: Inhibition of rat UT-B incubated for 15 mins
T2 sequence (P97689 whole entry): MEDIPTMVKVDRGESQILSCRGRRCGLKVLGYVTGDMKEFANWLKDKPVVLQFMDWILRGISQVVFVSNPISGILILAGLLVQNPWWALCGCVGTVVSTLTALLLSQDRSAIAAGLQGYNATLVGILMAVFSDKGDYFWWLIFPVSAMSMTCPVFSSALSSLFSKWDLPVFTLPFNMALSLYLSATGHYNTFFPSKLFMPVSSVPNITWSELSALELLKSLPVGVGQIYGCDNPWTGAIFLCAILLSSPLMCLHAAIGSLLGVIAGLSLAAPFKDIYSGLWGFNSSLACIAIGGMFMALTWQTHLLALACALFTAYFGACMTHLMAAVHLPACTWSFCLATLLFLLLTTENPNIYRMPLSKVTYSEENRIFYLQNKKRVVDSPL
How it was run: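 Rat whole blood diluted to ~1.5% hematocrit in PBS with 1.25 M acetamide and 5 mM glucose; compound incubated 15 min, then cells mixed into isomolar buffer; lysis read by absorbance at 710 nm. Isomolar buffer as non-lysed and 0.7 mM phloretin as lysed control; % lysis computed from these; mean ± SEM, n = 3.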

MDCK = assay: Cytotoxicity against dog MDCK cells at 10 uM after 24 hrs by alamar blue assay; assay type: cell-based, Canis lupus familiaris
How it was run: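 MDCK cells stably co-expressing rat UT-A1, YFP-H148Q/V163S and human AQP1 grown 24 h at 37 °C, then exposed to compound at 10 µM for 24 h; viability read by AlamarBlue; mean ± SEM, n = 3.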

[1] = Drug concentration in Wistar rat urine at 4 mg/kg, iv after 3 hrs by LC/MS analysis; assay type: ADME, organism-based; details: read-out: Ct
How it was run: (§1)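 Male Wistar rats (250–300 g) dosed 4 mg/kg iv in saline containing 20% dimethylacetamide and 1.28 mg/mL NaOH. Tail-vein blood taken at 15, 30, 60, 120, 180 min without anticoagulant, serum separated; urine collected 3 h in metabolic cages; samples frozen at –20 °C. LC/MS (ESI positive) quantitation against standards spiked into control rat urine or plasma.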

Rattus norvegicus [2] = assay: Diuretic activity in Wistar rat assessed as reduction in urine osmolality at 4 mg/kg, iv after 3 hrs; assay type: functional, organism-based
How it was run: (§2)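 Male Wistar rats (250–300 g), acclimated in metabolic cages 3 days (6 h/day). Urine voided spontaneously over 3 h before dosing, then 4 mg/kg iv via catheter in saline with 20% dimethylacetamide and 1.28 mg/mL NaOH, or vehicle. Urine collected 3 h after dosing; volume and osmolality compared with pretreatment (paired t-test); mean ± SEM, n = 4.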

Rattus norvegicus [3] = assay: Diuretic activity in Wistar rat assessed as increase in urine volume at 4 mg/kg, iv after 3 hrs; assay type: functional, organism-based; how it was run: as §2
[4] = Drug concentration in Wistar rat serum at 4 mg/kg, iv after 3 hrs by LC/MS analysis; assay type: ADME, organism-based; how it was run: as §1
[5] = Metabolic stability in Sprague-Dawley rat liver microsomes assessed as compound remaining at 5 uM preincubated for 5 mins followed by NADPH addition and measured at 30 mins by LC/MS analysis; assay type: ADME, Microsome; details: time 35 min, read-out: Stabilty
How it was run: (§3)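 Compound at 5 µM preincubated 5 min at 37 °C with male Sprague-Dawley rat liver microsomes (1 mg protein/mL) in 0.1 M PBS pH 7.4. 1 mM NADPH then added, incubation continued at 37 °C for set times, then chilled and EtOAc-extracted. Parent compound measured by LC/MS as peak area/internal standard ratio; mean ± SEM, n = 3.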

[6] = Metabolic stability in Sprague-Dawley rat liver microsomes assessed as compound remaining at 5 uM preincubated for 5 mins followed by NADPH addition and measured at 15 mins by LC/MS analysis; assay type: ADME, Microsome; details: time 20 min, read-out: Stabilty; how it was run: as §3
[7] = biological target: T3, Urea transporter 2 (Rattus norvegicus) (UniProt Q62668); assay: Noncompetitive inhibition of rat UT-A1 expressed in MDCK cells assessed as inhibition of urea transport; assay type: cell-based
T3 sequence (whole entry): T1 sequence (Q62668 whole entry)

[8] = biological target: T3, Urea transporter 2 (Rattus norvegicus); assay: Inhibition of rat UT-A1 expressed in MDCK cells at 0.5 uM by fluorescence plate reader assay; assay type: cell-based; details: time 100-500 sec
How it was run: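 MDCK cells stably expressing rat UT-A1, human AQP1 and YFP volume sensor; compound at 0.5 µM added at different times before assay; urea transport followed by YFP fluorescence on a plate reader; DMSO as 0% and phloretin as 100% inhibition.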

[9] = biological target: T3, Urea transporter 2 (Rattus norvegicus); assay: Reversible inhibition of rat UT-A1 expressed in MDCK cells at 0.5 uM incubated for 15 mins followed by compound washing for 15 mins; assay type: cell-based
How it was run: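 MDCK cells stably expressing rat UT-A1, AQP1 and YFP sensor incubated with 0.5 µM compound for 15 min, washed with PBS for 15 min, then assayed for UT-A1 urea transport by fluorescence plate reader.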

IC50 (Urea transporter 2)	Structure (SMILES)	further results
> 20 µM	O=S(=O)(Nc1ccc(Oc2nc3ccccc3n3cnnc23)cc1)c1cccc(Cl)c1	
> 20 µM	COc1ccc(Cl)c(S(=O)(=O)Nc2ccc(Nc3nc4ccccc4n4cnnc34)cc2)c1	
0.75 µM	CCc1nnc2c(Oc3ccc(NS(=O)(=O)c4cc(C)ccc4C)cc3)nc3ccccc3n12	
1.5 µM	CCOc1nnc2c(Oc3ccc(NS(=O)(=O)c4cc(C)ccc4OC)cc3)nc3ccccc3n12	
> 20 µM	Cc1ccc(C)c(S(=O)(=O)Nc2ccc(Oc3nc4ccccc4n4c(C)nnc34)cc2)c1	
2.7 µM	COc1ccc(Cl)cc1S(=O)(=O)Nc1ccc(Oc2nc3cc(C)c(C)cc3n3cnnc23)cc1	
0.4 µM	CCCc1nnc2c(Oc3ccc(NS(=O)(=O)c4cc(Cl)ccc4OC)cc3)nc3cc(C)c(C)cc3n12	remaining at 0.25 h, 5 µM [6]: 25%
1.2 µM	COc1ccc(Cl)cc1S(=O)(=O)Nc1ccc(Oc2nc3cc(F)c(F)cc3n3cnnc23)cc1	
1.2 µM	CCOc1nnc2c(Oc3ccc(NS(=O)(=O)c4cc(Cl)ccc4OC)cc3)nc3ccccc3n12	
> 20 µM	COc1ccc(Cl)cc1S(=O)(=O)Nc1ccc(Oc2nc3ccccc3n3c(C)nnc23)cc1	
> 20 µM	COc1ccc(Cl)c(S(=O)(=O)Nc2cccc(Nc3nc4ccccc4n4cnnc34)c2)c1	
5 µM	O=S(=O)(Nc1ccc(Oc2nc3ccccc3n3cnnc23)cc1)c1ccccc1Cl	
3 µM	CC(=O)Nc1ccc(-c2noc(C3CCCN(C(=O)c4ccccc4F)C3)n2)cc1 (stereo unspecified)	IC50 (Urea transporter 1): > 50 µM
> 20 µM	COc1ccc(Cl)cc1S(=O)(=O)Nc1cccc(Oc2nc3ccccc3n3cnnc23)c1	
1.2 µM	COc1ccc(Cl)cc1S(=O)(=O)Nc1ccc(Oc2nc3cc(C)c(C)cc3n3c(C(C)C)nnc23)cc1	

More lines, now with the values behind:

Structure (SMILES)	IC50 (Urea transporter 2)	further results
CCc1nnc2c(Oc3ccc(NS(=O)(=O)c4cc(Cl)ccc4OC)cc3)nc3ccccc3n12	0.5 µM	
COc1ccc(Cl)cc1S(=O)(=O)Nc1cccc(O)c1	6 µM	IC50 (Urea transporter 1): 14 µM
CCCc1nnc2c(Oc3ccc(NS(=O)(=O)c4cc(C)ccc4OC)cc3)nc3ccccc3n12	0.4 µM	
Cc1ccccc1S(=O)(=O)Nc1ccc(Oc2nc3ccccc3n3cnnc23)cc1	8 µM	
COc1ccc(Cl)cc1S(=O)(=O)Nc1ccc(Nc2nc3ccccc3n3cnnc23)cc1	> 20 µM	
COc1ccc(-c2cccc(-c3ccn(Cc4csc(C)n4)n3)c2)nn1	1.5 µM	IC50 (Urea transporter 1): 31 µM
COc1ccc(Cl)c(S(=O)(=O)Nc2ccc(Oc3nc4ccccc4n4cnnc34)cc2)c1	> 20 µM	
COc1ccc(Cl)cc1S(=O)(=O)Nc1ccc(Oc2nc3ccccc3n3cnnc23)cc1	0.8 µM	Activity (MDCK): Non-Toxic; IC50 (Urea transporter 1): 4 µM
CCCc1nnc2c(Oc3ccc(NS(=O)(=O)c4cc(Cl)ccc4OC)cc3)nc3cc(F)c(F)cc3n12	0.3 µM	concentration at 3 h [1]: 6 µM; Activity (MDCK): Non-Toxic; Activity (Rattus norvegicus [2]): Active; IC50 (Urea transporter 1): 0.8 µM; Activity (Rattus norvegicus [3]): Active; concentration at 3 h [4]: > 2 µM; remaining at 0.5 h, 5 µM [5]: 60%
Cc1ccc(C)c(S(=O)(=O)Nc2ccc(Oc3nc4ccccc4n4cnnc34)cc2)c1	1.5 µM	
CCCCc1nnc2c(Oc3ccc(NS(=O)(=O)c4cc(C)ccc4C)cc3)nc3ccccc3n12	0.8 µM	
COc1ccc(Cl)c(S(=O)(=O)Nc2cccc(Oc3nc4ccccc4n4cnnc34)c2)c1	> 20 µM	
CCc1nnc2c(Oc3ccc(NS(=O)(=O)c4cc(C)ccc4OC)cc3)nc3ccccc3n12	0.7 µM	
COc1ccc(C)cc1S(=O)(=O)Nc1ccc(Oc2nc3cc(F)c(F)cc3n3cnnc23)cc1	1.5 µM	
COc1ccc(C)cc1S(=O)(=O)Nc1ccc(Oc2nc3ccccc3n3c(C)nnc23)cc1	> 20 µM	
O=S(=O)(Nc1ccc(Oc2nc3ccccc3n3cnnc23)cc1)c1ccccc1OC(F)(F)F	20 µM	
COC(=O)c1sc2nc3c(cc2c1N)CN(Cc1ccccc1)CC3	3 µM	IC50 (Urea transporter 1): 3 µM
Cc1ccc(C)c(S(=O)(=O)Nc2ccc(Oc3nc4ccccc4n4c(C(C)C)nnc34)cc2)c1	0.6 µM	
COc1ccc(C)cc1S(=O)(=O)Nc1ccc(Oc2nc3ccccc3n3c(C(C)C)nnc23)cc1	0.5 µM	
COc1ccc(Cl)cc1S(=O)(=O)Nc1ccc(Oc2nc3cc(Cl)c(Cl)cc3n3cnnc23)cc1	> 20 µM	
CCCc1nnc2c(Oc3ccc(NS(=O)(=O)c4cc(C)ccc4C)cc3)nc3ccccc3n12	0.5 µM	
O=C(Nc1ccon1)c1cc(-c2ccccc2)nc2ccccc12	2 µM	IC50 (Urea transporter 1): > 100 µM
CCCCc1nnc2c(Oc3ccc(NS(=O)(=O)c4cc(C)ccc4OC)cc3)nc3ccccc3n12	0.4 µM	
CCc1nnc2c(Oc3ccc(NS(=O)(=O)c4cc(Cl)ccc4OC)cc3)nc3cc(C)c(C)cc3n12	1.4 µM	
COc1ccc(Cl)cc1S(=O)(=O)Nc1ccc2nc(SC)sc2c1	5 µM	IC50 (Urea transporter 1): 10 µM
CCCc1nnc2c(Oc3ccc(NS(=O)(=O)c4cc(Cl)ccc4OC)cc3)nc3ccccc3n12	0.15 µM	inhibition [7]: Active; inhibition [8]: Active; Activity (MDCK): Non-Toxic; IC50 (Urea transporter 1): 2 µM; inhibition [9]: Active; remaining at 0.25 h, 5 µM [6]: 40%
COc1ccc(C)cc1S(=O)(=O)Nc1ccc(Oc2nc3ccccc3n3cnnc23)cc1	1.1 µM	
COc1ccc(Cl)cc1S(=O)(=O)Nc1ccc(Oc2nc3ccccc3n3c(C(C)C)nnc23)cc1	0.3 µM	
CCCCc1nnc2c(Oc3ccc(NS(=O)(=O)c4cc(Cl)ccc4OC)cc3)nc3ccccc3n12	0.2 µM	
